Experimental data reported in ChEMBL document CHEMBL1121468, “Synthesis and blood pressure lowering activity of 3-(substituted-amino)-1,2,4-benzothiadiazine 1-oxide derivatives” (1980).
The source made the active and inactive calls. The calls are words filed in the database; no cut-off is given here.

Legend:
Oryctolagus cuniculus [1] = assay: Minimum effective dose level to give significant blood pressure lowering effect in normotensive rabbits after administering intravenously; assay type: functional; settings: iv; for minimal effective dose: read-out: MED
Procedure, shortened: (§1)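 Conscious rabbits held in a stock. After 30 min, a 30-min control recording was taken, then drug was given into an ear vein and recording continued for 120 min. Mean arterial pressure (electrically damped) and heart rate were averaged at 10-min intervals over 120 min. The dose was adjusted to the minimum giving p < 0.05 lowering; in practice a ≥10 mmHg mean fall was significant. Vehicle: saline with 2% Emulphor EL-620.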

Rattus norvegicus [2] = assay: Percentage blood pressure lowering in spontaneously hypertensive rats within 3 hr of intraperitoneal administration at 5 mg/kg; assay type: functional
Procedure, shortened: (§2)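 Male Wistar/Kyoto SHR, about 6 months old, 300–400 g, housed four per cage with chow and water ad libitum. Drug given ip as a suspension in saline with 2% Emulphor EL-620. Systolic pressure was measured indirectly, mostly with photoelectric sensors at 25 °C, and earlier by a modified Friedman–Freed method with 30–45 s warming at 32 °C. Reported value: maximum % lowering within 3 h, mean ± SE.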

Rattus norvegicus [3] = assay: Percentage blood pressure lowering in spontaneously hypertensive rats within 3 hr of intraperitoneal administration at 50 mg/kg; assay type: functional; procedure, shortened: as §2
Rattus norvegicus [4] = assay: Percentage blood pressure lowering in spontaneously hypertensive rats within 3 hr of intraperitoneal administration at 20 mg/kg; assay type: functional; procedure, shortened: as §2
Rattus norvegicus [5] = assay: Percentage blood pressure lowering in spontaneously hypertensive rats within 3 hr of intraperitoneal administration at 2 mg/kg; assay type: functional; procedure, shortened: as §2
Rattus norvegicus [6] = assay: Percentage blood pressure lowering in spontaneously hypertensive rats within 3 hr of intraperitoneal administration at 20 mg/kg; Not statistically significant; assay type: functional; procedure, shortened: as §2
Rattus norvegicus [7] = assay: Percentage blood pressure lowering in spontaneously hypertensive rats within 3 hr of intraperitoneal administration at 25 mg/kg; assay type: functional; procedure, shortened: as §2
Rattus norvegicus [8] = assay: Percentage blood pressure lowering in spontaneously hypertensive rats within 3 hr of intraperitoneal administration at 0.5 mg/kg; assay type: functional; procedure, shortened: as §2
Oryctolagus cuniculus [9] = assay: Mean blood pressure lowering in normotensive rabbits over 2 h of intravenous administration at 0.008 mg/kg
Oryctolagus cuniculus [10] = assay: Mean blood pressure lowering in normotensive rabbits over 2 hr of intravenous administration at 0.125 mg/kg
Rattus norvegicus [11] = assay: Percentage blood pressure lowering in spontaneously hypertensive rats within 3 hr of intraperitoneal administration at 1.0 mg/kg; assay type: functional; procedure, shortened: as §2
Rattus norvegicus [12] = assay: Percentage blood pressure lowering in spontaneously hypertensive rats within 3 hr of intraperitoneal administration at 50 mg/kg; Not statistically significant; assay type: functional; procedure, shortened: as §2
Rattus norvegicus [13] = assay: Percentage blood pressure lowering in spontaneously hypertensive rats within 3 hr of intraperitoneal administration at 10 mg/kg; assay type: functional; procedure, shortened: as §2
Oryctolagus cuniculus [14] = assay: Minimum effective dose level to give significant blood pressure lowering effect in normotensive rabbits after administering intravenously; NA denotes not active at 2.5 mg/kg; assay type: functional, organism-based; parameters: dose 2.5 mg/kg; procedure, shortened: as §1

Row | Structure (SMILES) | minimal effective dose (Oryctolagus cuniculus [1]) | BP decrease (Rattus norvegicus [3]) | also measured
1 | COc1cc2c(cc1OC)S(C)(=O)=NC(N1CCC(O)CC1)=N2.Cl (configuration not stated) | 0.625 mg/kg | – | BP decrease (Rattus norvegicus [2]): 56.9%
2 | CCOc1cc2c(cc1OCC)S(C)(=O)=NC(N1CCN(C(=O)c3ccco3)CC1)=N2.Cl (configuration not stated) | 2.5 mg/kg | 16.4% | –
3 | COc1cc2c(cc1OC)S(C)(=O)=NC(N1CCC(OC(C)=O)CC1)=N2.Cl (configuration not stated) | 0.25 mg/kg | – | BP decrease (Rattus norvegicus [4]): 43%
4 | CCN(CC)C1=Nc2cc(OC)c(OC)cc2S(C)(=O)=N1.Cl (configuration not stated) | 0.04 mg/kg | – | BP decrease (Rattus norvegicus [5]): 37.3%
5 | COc1cc2c(cc1OC)S(C)(=O)=NC(N(C)C)=N2.Cl (configuration not stated) | 0.125 mg/kg | 24.8% | –
6 | COc1cc2c(cc1OC)S(C)(=O)=NC(N1CCCN(C(=O)c3ccco3)CC1)=N2.Cl (configuration not stated) | 1.25 mg/kg | – | BP decrease (Rattus norvegicus [6]): -1%
7 | COc1cc2c(cc1OC)S(C)(=O)=NC(N1CCN(c3ccccc3)CC1)=N2.Cl.Cl (configuration not stated) | 0.625 mg/kg | – | BP decrease (Rattus norvegicus [7]): 30.8%
8 | COc1cc2c(cc1OC)S(C)(=O)=NC(N1CCN(C)CC1)=N2.Cl.Cl (configuration not stated) | 5 mg/kg | 19.7% | –
9 | COc1cc2c(cc1OC)S(C)(=O)=NC(N1CCC(n3c(O)nc4ccccc43)CC1)=N2.Cl (configuration not stated) | 2.5 mg/kg | 22.5% | –
10 | COc1cc2c(cc1OC)S(C)(=O)=NC(N1CCN(C(=O)c3ccco3)CC1)=N2.Cl (configuration not stated) | – | – | BP decrease (Rattus norvegicus [8]): 28.8%; BP decrease (Oryctolagus cuniculus [9]): 11.9 mmHg; BP decrease (Oryctolagus cuniculus [10]): 24.8 mmHg
11 | COc1cc2c(cc1OC)S(C)(=O)=NC(N1CCN(C(=O)c3nnc(SC)o3)CC1)=N2.Cl (configuration not stated) | 0.2 mg/kg | – | BP decrease (Rattus norvegicus [11]): 14%
12 | CCS1(=O)=NC(N2CCN(C(=O)c3ccco3)CC2)=Nc2cc(OC)c(OC)cc21.Cl (configuration not stated) | 2.5 mg/kg | 18.2% | –
13 | COc1cc2c(cc1OC)S(C)(=O)=NC(N1CCC(C#N)(c3ccccc3)CC1)=N2.Cl (configuration not stated) | – | – | BP decrease (Rattus norvegicus [12]): 1.6%
14 | COc1cc2c(cc1OC)S(C)(=O)=NC(NC(C)C)=N2.Cl (configuration not stated) | 2.5 mg/kg | 17.7% | –
15 | COc1cc2c(cc1OC)S(C)(=O)=NC(N1CCC(O)(c3ccccc3)CC1)=N2.Cl (configuration not stated) | – | 21.4% | –
16 | COc1cc2c(c(OC)c1OC)S(C)(=O)=NC(N1CCN(C(=O)c3ccco3)CC1)=N2.Cl (configuration not stated) | 0.04 mg/kg | 20.6% | –
17 | COc1cc2c(cc1OC)S(C)(=O)=NC(N1CCCCC1)=N2.Cl (configuration not stated) | 1.25 mg/kg | – | BP decrease (Rattus norvegicus [12]): 17.1%
18 | COc1cc2c(cc1OC)S(C)(=O)=NC(N1CCN(Cc3ccccc3)CC1)=N2.Cl.Cl (configuration not stated) | 2.5 mg/kg | 32.9% | –
19 | COc1cc2c(cc1OC)S(C)(=O)=NC(N1CCN(C(=O)c3ccccc3)CC1)=N2.Cl (configuration not stated) | 0.312 mg/kg | 25.5% | –
20 | COc1cc2c(cc1OC)S(=O)(C(C)C)=NC(N1CCN(C(=O)c3ccco3)CC1)=N2.Cl (configuration not stated) | – | 34.3% | –
21 | CNC1=Nc2cc(OC)c(OC)cc2S(C)(=O)=N1.Cl (configuration not stated) | 0.16 mg/kg | – | BP decrease (Rattus norvegicus [12]): 11.3%
22 | COc1cc2c(cc1OC)S(C)(=O)=NC(N1CCC(c3ccccc3)CC1)=N2.Cl (configuration not stated) | 0.16 mg/kg | 30.2% | –
23 | COc1cc2c(cc1OC)S(C)(=O)=NC(NCc1ccccc1)=N2.Cl (configuration not stated) | 1.25 mg/kg | 28.9% | –
24 | COc1cc2c(cc1OC)S(C)(=O)=NC(N1CCNCC1)=N2.Cl.Cl (configuration not stated) | 10 mg/kg | – | BP decrease (Rattus norvegicus [12]): 9.1%
25 | COc1cc2c(cc1OC)S(=O)(c1ccccc1)=NC(N1CCN(C(=O)c3ccco3)CC1)=N2.Cl (configuration not stated) | 1.25 mg/kg | 26.1% | –
26 | COc1cc2c(cc1OC)S(C)(=O)=NC(Nc1ccccc1)=N2.Cl (configuration not stated) | 1 mg/kg | 19.9% | –
27 | COc1cc2c(cc1OC)S(C)(=O)=NC(N1CCC(C(O)c3ccccc3)CC1)=N2.Cl (configuration not stated) | 0.008 mg/kg | – | BP decrease (Rattus norvegicus [13]): 40.9%
28 | COc1cc2nc(N3CCN(C(=O)c4ccco4)CC3)nc(N)c2cc1OC.Cl [PRAZOSIN HYDROCHLORIDE] | – | – | BP decrease (Rattus norvegicus [8]): 14.7%; MED (Oryctolagus cuniculus [1]): 0.025 mg/kg
29 | COc1cc2c(cc1OC)S(C)(=O)=NC(N1CCC(C(=O)c3ccccc3)CC1)=N2.Cl (configuration not stated) | – | – | BP decrease (Rattus norvegicus [5]): 25.8%
30 | CS1(=O)=NC(N2CCN(C(=O)c3ccco3)CC2)=Nc2cc3c(cc21)OCO3.Cl (configuration not stated) | – | 18.2% | BP decrease (Oryctolagus cuniculus [14]): inactive
